Screening data: PubChem BioAssay, Broad Institute
Sampled rows, rich in hits. Any-hit rate of the full collection: about 2.2%.
DENV2 CPE: inhibitors of DENV2 cytopathic effect, primary screen, cell-based, plate reader, single concentration | DENV2-infected cells, cytopathic effect rescue | CPE inhibition, % at 9.99 µM | actives 1.7% (n = 350,000) | AID 651640, 2012; in the data active = CPE inhibition above about 20%, passing the limit was not always enough; inconclusive = no clear call, values can overlap the other calls; tested in BHK-21 cells;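 note: 0% = median of neutral control wells and 100% = median of positive control wells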
C2C12 statin: suppressors of statin myotoxicity in C2C12 myotubes, primary screen, cell-based, single point, plate reader | rescue of ATP level, % at 7.49 µM | C2C12 myotubes + simvastatin, ATP luminescence, 48 h; scaled: DMSO 0, geranylgeraniol control 100 | AID 602340, 2012 | actives 0.78% (n = 330,000);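 active = mean ATP rescue above about 67%, or every replicate alone reaching that limit, limit read from the data, passing the limit was not always enough; inconclusive = no clear call, values can overlap the other calls; inactive = mean under the limit and some replicate under it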;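 note: myotubes were challenged with 10 µM simvastatin during compound exposure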
E-sel inducer: E-selectin induction in HUVECs, primary screen, imaging, HUVEC, immunofluorescence imaging, single point. P16581. normalized: neutral wells 0, TNF-alpha wells 100. activation, % at 7.58 µM. actives 0.37% (n = 260,000);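 active = mean E-selectin-positive cell signal at least 10% of the positive control, reached in at least 60% of replicates, without over 20% cell loss; inconclusive = no rule given, readout overlaps actives, possibly toxicity-flagged; inactive = the rest, including those meeting only one limit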
Target sequence (P16581 whole entry, looked up): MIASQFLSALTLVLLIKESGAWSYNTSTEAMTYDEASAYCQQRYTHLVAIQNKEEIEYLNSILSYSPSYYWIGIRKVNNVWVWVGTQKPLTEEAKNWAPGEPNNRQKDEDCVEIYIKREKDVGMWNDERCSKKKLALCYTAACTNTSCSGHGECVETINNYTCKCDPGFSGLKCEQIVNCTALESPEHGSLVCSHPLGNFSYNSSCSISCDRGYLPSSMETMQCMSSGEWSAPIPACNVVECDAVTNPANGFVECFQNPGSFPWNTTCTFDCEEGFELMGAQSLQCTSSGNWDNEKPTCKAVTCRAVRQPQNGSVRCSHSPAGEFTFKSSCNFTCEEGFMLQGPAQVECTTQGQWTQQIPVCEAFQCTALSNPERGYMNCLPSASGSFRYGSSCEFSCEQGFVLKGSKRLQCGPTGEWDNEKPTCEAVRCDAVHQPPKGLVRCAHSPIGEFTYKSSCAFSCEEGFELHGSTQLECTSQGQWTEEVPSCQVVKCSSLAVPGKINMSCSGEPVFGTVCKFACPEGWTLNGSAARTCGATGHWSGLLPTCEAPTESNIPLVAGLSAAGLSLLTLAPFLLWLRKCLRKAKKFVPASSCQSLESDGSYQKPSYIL
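System: HUVEC, human umbilical vein endothelial cells; quantity: 3,000 cells/well; buffer or medium: EGM-2 medium, gelatin-coated wells; dosing: single-point compound dose; detection: immunofluorescence imaging; evaluation: % PE-positive cells; benchmarks: TNF-alpha, DMSO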
Starred values were filed as active, the others as inactive; u = inconclusive; x = no result shown.

SMILES | DENV2 CPE | C2C12 statin | E-sel inducer
O=C(C[C@@H]1CC[C@H](NC(=O)Cc2cccnc2)[C@@H](CO)O1)Nc1ccc(-c2ccccc2)cc1 | u | 12 | 0
C=CCSc1nnc(-c2cccc3ccccc23)o1 | -13 | 2 | 0
O=C(CCN1CCCCC1)N[C@@H]1CC[C@H](CCNC(=O)c2cc(Cl)cc(Cl)c2)O[C@@H]1CO | -2 | 7 | 0
Cc1ccc(CCNC(=O)C2CCCN(c3ncnc4c3nc3n4CCCCC3)C2)cc1 (centres undefined) | 9 | 15 | x
CO[C@H]1CN(C)C(=O)c2cc(NC(=O)CC(F)(F)F)ccc2OC[C@H](C)N(C(C)=O)C[C@@H]1C | -6 | x | 0
CC1(C)Oc2ccc3ccc(=O)oc3c2C[C@H]1O[C@@H]1O[C@H](CO)[C@@H](O)[C@H](O)[C@H]1O | 41* | -7 | 0
CNC(=O)C[C@H]1CC[C@H]2[C@H](COc3ccc(NC(=O)c4ccc(F)c(F)c4)cc3C(=O)N2C)O1 | u | 5 | 0
C[C@@H]1CCCCO[C@H](CN(C)C(=O)C2CCCCC2)[C@H](C)CN([C@@H](C)CO)C(=O)c2cc(NC(=O)Nc3cccc4ccccc34)ccc2O1 | -3 | x | 1
COC(=O)C[C@@H]1CC[C@H]2[C@@H](COC[C@H](O)CN2S(=O)(=O)c2ccc(F)cc2)O1 | -1 | 25 | 0
C[C@@H]1CN([C@@H](C)CO)C(=O)Cc2cc(NS(C)(=O)=O)ccc2O[C@H]1CN(C)Cc1ccncc1 | 7 | 12 | 440*
C[C@@H](NC(=O)[C@@H]1[C@@H](CO)[C@@H]2Cn3c(cccc3=O)[C@@H]2N1CC1CCCC1)c1ccccc1 | 156* | -3 | 0
Cc1cccc(C(=O)N2CCC(=O)N([C@H](COCc3ccc(Cl)cc3)Cc3ccccc3)CC2)c1 | 125* | x | -1
CCCNC(=O)C[C@@H]1CC[C@@H]2[C@H](COc3ccc(NC(=O)Nc4cccc(C)c4)cc3C(=O)N2C)O1 | 0 | -3 | 0
C[C@@H]1CN([C@@H](C)CO)C(=O)Cc2cc(NC(=O)Nc3cccc4ccccc34)ccc2O[C@@H]1CN(C)Cc1ccccc1 | -9 | 0 | 0
COc1ccc2c3c(n(C)c2c1)[C@@H](CO)N(Cc1ccncc1)CC31CCN(C(=O)C2CCCCC2)CC1 | 1 | x | 0
COc1ccc(S(=O)(=O)N(C)C[C@H]2OCCCC[C@@H](C)Oc3ccc(NS(=O)(=O)c4cn(C)cn4)cc3C(=O)N([C@@H](C)CO)C[C@@H]2C)cc1 | -2 | x | x
COc1ccccc1-c1cnc2c(c1)C(=O)N([C@H](C)CO)C[C@@H](C)[C@H](CN(C)Cc1cccnc1)O2 | 26* | -2 | 0
Cc1ccc(C(=O)N/C(=C/c2cccs2)C(=O)NCCCn2ccnc2)cc1 | 31* | x | x
COc1cccc(CNC(=O)C[C@H]2C=C[C@H](NC(=O)C3CCC3)[C@@H](CO)O2)c1 | x | 8 | 0
C=CCc1c(C)[nH]c2ccc(C)cc2c1=O | x | 95* | x
C[C@H](CO)N1C[C@H](C)[C@H](CN(C)Cc2ccncc2)Oc2c(NS(C)(=O)=O)cccc2C1=O | -5 | -11 | -9
COc1ccc(NC(=O)N(C)C[C@H]2Oc3c(NC(=O)Nc4ccccc4)cccc3C(=O)N([C@@H](C)CO)C[C@H]2C)cc1 | -4 | 4 | 0
C[C@H](CO)N1C[C@H](C)[C@H](CN(C)Cc2cccc(C(=O)O)c2)OCc2cn(nn2)CCCC1=O | 2 | -10 | 1
O=C(CCN1CCCCC1)NCC[C@H]1CC[C@H](NC(=O)c2ccc(F)cc2)[C@@H](CO)O1 | 3 | -8 | 0
CCCC(=O)Nc1cc(OC)c(NC(=S)Nc2cccc(C)c2)cc1OC | 92* | -8 | 0
SMILES | DENV2 CPE | C2C12 statin | E-sel inducer
Cn1cnc(CCNC(=O)C[C@H]2CC[C@@H]3[C@H](COC[C@@H](O)CN3C(=O)Nc3ccccc3)O2)c1 | -1 | 1 | 0
C[C@H](CO)N1C[C@H](C)[C@@H](CN(C)CC2CCCC2)Oc2ncc(C#C[C@@H](C)O)cc2C1=O | -2 | 8 | 0
C[C@H]1CN([C@@H](C)CO)C(=O)c2cccc(NC(=O)c3ccncc3)c2O[C@H]1CN(C)S(=O)(=O)c1cccs1 | -7 | -23 | -3
COc1ccc(NC(=O)Nc2ccc3c(c2)OC[C@@H](C)NC[C@H](C)[C@H](OC)CN(C)C3=O)cc1 | 22* | x | 0
C[C@H]1CN([C@@H](C)CO)C(=O)c2cc(NS(=O)(=O)c3ccc(Cl)cc3)ccc2O[C@@H]1CN(C)Cc1ccncc1 | 1 | -22 | 4
COc1ccc(NC(=O)/C=C/c2cccc(C(F)(F)F)c2)cn1 | 23* | -17 | x
COc1cc(OC)cc(-c2ncc3ccccn23)c1 | x | -8 | x
COc1ccc(-c2nnc3ccc(SCC(=O)N4CCCCC4)nn23)cc1OC | 30* | x | -1
O=C1/C(=C/c2ccncc2)CCC/C1=C\c1ccncc1 | x | 250* | 0
COc1ccc2c3c([nH]c2c1)[C@@H](CO)N(C(=O)Nc1ccccc1F)CC31CCN(C(C)=O)CC1 | -3 | x | 0
O=C(Nc1ccc(N2CCOCC2)c(Cl)c1)c1ccc([N+](=O)[O-])o1 | -6 | x | x
COc1ccc(C#Cc2ccc3c(c2)O[C@@H](CN(C)C(=O)CN2CCOCC2)[C@H](C)CN([C@H](C)CO)S3(=O)=O)cc1 | x | 12 | 0
COc1ccc(COCC23N=C4SCC(=O)N4[C@H](c4ccccc4O2)[C@H]3CO)cc1 | 26* | x | x
CC(C)C[C@@H](CN1CCCC1CN1C(=S)NC[C@@H]1Cc1ccc(O)cc1)N1C[C@H](Cc2ccccc2)N(CC2CCCCCC2)C1=S (some centres undefined) | -10 | 6 | 0
O=C(C[C@@H]1C[C@H]2c3cc(NC(=O)NC4CCCC4)ccc3O[C@H]2[C@H](CO)O1)NCc1cccc(F)c1 | -2 | 0 | 2
O=S(=O)(N[C@H]1CC[C@H](CCn2cc(-c3cccc(F)c3)nn2)O[C@H]1CO)c1ccc(F)cc1 | -6 | 7 | -1
C/C=C/c1ccc2c(c1)O[C@H](CN(C)C(=O)c1ccccn1)[C@@H](C)CN([C@@H](C)CO)S2(=O)=O | -5 | -4 | 0
CCSc1nnc(NC(=O)c2c(-c3ccccc3Cl)noc2C)s1 | x | 126* | x
COCC(=O)N1CC2(CN(C(=O)NC(C)C)C2)c2c(n(C)c3cc(OC)ccc23)[C@H]1CO | 17 | x | 1
CC(C)NC(=O)Nc1cccc2c1O[C@H](CN(C)C(=O)Nc1ccccc1)[C@H](C)CN([C@H](C)CO)C2=O | 42* | 2 | 0
CO[C@@H]1CN(C)C(=O)c2cc(NC(C)=O)ccc2OC[C@H](C)N(Cc2ccc(F)cc2)C[C@H]1C | -1 | -5 | 0
C[C@@H]1CN([C@@H](C)CO)C(=O)Cc2cc(NC(=O)Nc3ccc(C(F)(F)F)cc3)ccc2O[C@H]1CN(C)CC1CC1 | -3 | -8 | -4
CCOC(=O)C1(C)NC(c2ccc(N(C)C)cc2)C2C(=O)N(CC)C(=O)C21 (centres undefined) | x | 1 | x
C/C(CC(=O)Nc1ccc2c(c1)OCCO2)=N\NC(=O)Cc1ccccc1 | -1 | 1 | x
CCOC(=O)C1C(c2cccc(F)c2)NC(=S)NC1(O)C(F)(F)F (centres undefined) | x | 98* | x
CCCn1nc2cc(C(=O)NCc3ccc4c(c3)OCO4)ccc2c1OCC | -2 | 13 | 0
C[C@@H]1CN([C@H](C)CO)C(=O)c2cc(NC(=O)Nc3ccc(F)cc3)ccc2O[C@@H](C)CCCCO[C@H]1CN(C)S(=O)(=O)c1ccc(Cl)cc1 | -9 | -2 | 2
